The nature of series [1]: folding enthalpy; higher = less favourable; fluorescence melt of hairpins on a sequencing array, two-state fit. The conditions noted are these: sodium 0.088 M. In a few lines: (§1)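 Bootstrapped two-state fits yielded melting temperature and folding enthalpy for library hairpins. Cy3 fluorescence, with annealed Cy3 and quencher oligos, was imaged on a sequenced MiSeq flow cell in 50 mM Na-HEPES pH 8.0, 25 mM NaCl in 2.5 °C steps up to 60 °C, and normalised to pre-quench Cy3 and to control constructs. Four replicates were combined by inverse variance, and fitted temperatures were raised by 9.35 °C to match UV melts.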

Series [2] in a line: melting temperature; fluorescence melt of hairpins on a sequencing array, two-state fit, raised by 9.35 °C to match UV melts. The conditions noted are these: sodium 0.088 M. In a few lines: as §1

For GTTTGACGAAAGTCTAAC (((.(((....))).))), the folding enthalpy in series [1] is -105 kJ/mol. Besides, in series [2], the Tm was determined as 47.7 °C.
For GTTTGAGGAAACTTGAAC (((..((....))..))), the folding enthalpy in series [1] was -72.5 kJ/mol. The Tm in series [2] is 33.1 °C.
On the same counts, the results for GTTTGCCCGAAAGGGAAC (((..(((....)))))) are -47.2 kJ/mol and 32.5 °C.
On the same counts, the results for GTTTGCGAAAGCAAAAC ((((((....))).))) are -72.7 kJ/mol and 52.6 °C.
For GTTTGCGAAAGCAAGAAC ((((((....)))..))), in that order: -42 kJ/mol and 36.7 °C.
In the case of GTTTGCGAAAGCATAAC ((((((....))).))), in series [1], the folding enthalpy is -72.5 kJ/mol. Further, in series [2], the Tm is 43 °C.
Take GTTTGCGGAAACGTAGAC ((.(.((....)).).)): the folding enthalpy in series [1] was -85.7 kJ/mol. In addition, the Tm in series [2] was 30.7 °C.
Consider GTTTGCTCGAAAGAGAAC (((..(((....)))))), for which the folding enthalpy in series [1] was -61.4 kJ/mol. Also, in series [2], the Tm worked out at 27 °C.
With GTTTGGCGAAAGCCGAAC (((.(((....))).))), the folding enthalpy in series [1] was -86.1 kJ/mol. The Tm in series [2] was found to be 58.8 °C.
For GTTTGGGGAAACCCAAAC (((((((....))))))), in series [1], the folding enthalpy was -177 kJ/mol. Further, in series [2], the Tm is 59 °C.
For GTTTGGGGAAACCCAAGC (.(((((....))))).), in that order: -91.5 kJ/mol and 43.5 °C.
Take GTTTGGTCGAAAGACAAC (((..(((....)))))): the folding enthalpy in series [1] is -55.4 kJ/mol. Moreover, the Tm in series [2] was determined as 31.4 °C.
On to GTTTGTACGAAAGTAAAC (((..(((....)))))), for which the folding enthalpy in series [1] was -102 kJ/mol. In addition, the Tm in series [2] was determined as 32.8 °C.
Regarding GTTTGTCCGAAAGGAAAC (((..(((....)))))), in series [1], the folding enthalpy is -79.2 kJ/mol. Moreover, in series [2], the Tm was found to be 35.9 °C.
Take GTTTGTGCGAAAGCAAAC (((..(((....)))))): the folding enthalpy in series [1] was -76.1 kJ/mol. Moreover, the Tm in series [2] worked out at 41.5 °C.
For the sequence GTTTGTGGAAACACAGAC ((.((((....)))).)), the folding enthalpy in series [1] was -98.8 kJ/mol. Moreover, the Tm in series [2] amounted to 43.9 °C.
On the same counts, the results for GTTTTACGAAAGTATAAC (((.(((....))).))) are -99.9 kJ/mol and 37.5 °C.
On the same counts, the results for GTTTTAGAAATAAAAC ((((((....)))))) are -93.3 kJ/mol and 36.7 °C.
With GTTTTAGGAAACTAAAGC (.(((((....))))).), the folding enthalpy in series [1] was -62.6 kJ/mol. For the same sequence, the Tm in series [2] was 31.5 °C.
On to GTTTTCCGAAAGGAAAC (((.(((....)))))), for which, in series [1], the folding enthalpy was -56.7 kJ/mol. Moreover, the Tm in series [2] was found to be 47.8 °C.
As to GTTTTCGGAAACGAAAAC (((((((....))))))), the folding enthalpy in series [1] was -178 kJ/mol. Also, the Tm in series [2] came to 58.5 °C.
In the case of GTTTTCGGAAACGAGAAC (((.(((....))).))), the folding enthalpy in series [1] is -115 kJ/mol. Moreover, the Tm in series [2] worked out at 41.6 °C.
For GTTTTGCGAAAGCACAAC (((.(((....))).))), in series [1], the folding enthalpy is -118 kJ/mol. In series [2], the Tm was 44.2 °C.
For GTTTTGGGAAACTAAGAC ((.((.(....).)).)), in series [1], the folding enthalpy was -38 kJ/mol. Further, in series [2], the Tm came to 29 °C.
On the same counts, the results for GTTTTGGGAAACTAGAAC (((.(.(....).).))) are -32.8 kJ/mol and 23.7 °C.
For GTTTTTACGAAAGTAAAC (((..(((....)))))), the folding enthalpy in series [1] was -71.7 kJ/mol. Moreover, the Tm in series [2] amounted to 29.9 °C.
Regarding GTTTTTCGAAAGAAGAAC (((.(((....))).))), the folding enthalpy in series [1] was -136 kJ/mol. Besides, in series [2], the Tm worked out at 37.3 °C.
Regarding GTTTTTGCGAAAGCAAAC (((..(((....)))))), the folding enthalpy in series [1] was -49.8 kJ/mol. The Tm in series [2] was found to be 35.2 °C.
Regarding TAAGGGAAACCTTA (((((....))))), in series [1], the folding enthalpy was -44.2 kJ/mol. Also, the Tm in series [2] was determined as 29.1 °C.
In the case of TAATCGAAAGATTA (((((....))))), the folding enthalpy in series [1] is -63.4 kJ/mol. In addition, the Tm in series [2] amounted to 38.9 °C.
On the same counts, the results for TACACGAAAGTGTA (((((....))))) are -57.3 kJ/mol and 57.8 °C.
With TACGGGAAACCGTA (((((....))))), the folding enthalpy in series [1] was -65.9 kJ/mol. Also, in series [2], the Tm is 48.5 °C.
As for TAGATGAAAATCTA (((((....))))), the folding enthalpy in series [1] is -42.2 kJ/mol. Also, in series [2], the Tm stood at 26.1 °C.
Consider TAGCTGAAAAGCTA (((((....))))), for which the folding enthalpy in series [1] is -61.2 kJ/mol. Further, the Tm in series [2] was 46.9 °C.
On to TAGGAGAAATCCTA (((((....))))), for which the folding enthalpy in series [1] is -36.1 kJ/mol. The Tm in series [2] is 25.9 °C.
On to TAGGCGAAAGCCTA (((((....))))), for which the folding enthalpy in series [1] was -51.1 kJ/mol. The Tm in series [2] is 65.5 °C.
For the sequence TAGTCGAAAGACTA (((((....))))), the folding enthalpy in series [1] is -72.8 kJ/mol. In series [2], the Tm was 49.6 °C.
Regarding TAGTTGAAAAACTA (((((....))))), in series [1], the folding enthalpy was -49.2 kJ/mol. The Tm in series [2] was 27.4 °C.
For the sequence TATGCGAAAGCATA (((((....))))), in series [1], the folding enthalpy was -56.8 kJ/mol. Also, the Tm in series [2] was 60.1 °C.
For the sequence TATTCGAAAGAATA (((((....))))), the folding enthalpy in series [1] was -59.7 kJ/mol. Moreover, in series [2], the Tm turned out to be 36.7 °C.
Take TCAACGAAAGTTGA (((((....))))): the folding enthalpy in series [1] is -73.4 kJ/mol. The Tm in series [2] was 52 °C.
With TCCCAGAAATGGGA (((((....))))), in series [1], the folding enthalpy was -66.4 kJ/mol. For the same sequence, in series [2], the Tm worked out at 43.8 °C.
For TCCTTGAAAAAGGA (((((....))))), in that order: -46.6 kJ/mol and 35.1 °C.
TCGAAGAAATTCGA (((((....))))): the folding enthalpy in series [1] was -46.4 kJ/mol. Also, in series [2], the Tm turned out to be 38.7 °C.
On the same counts, the results for TCGCTGAAAAGCGA (((((....))))) are -72.8 kJ/mol and 68.8 °C.
With TCGTAGAAATACGA (((((....))))), the folding enthalpy in series [1] is -48.6 kJ/mol. For the same sequence, the Tm in series [2] amounted to 41.3 °C.
TCTCGGAAACGAGA (((((....))))): the folding enthalpy in series [1] was -81.9 kJ/mol. Further, in series [2], the Tm stood at 47.9 °C.
On the same counts, the results for TCTGGGAAACCAGA (((((....))))) are -62.9 kJ/mol and 47.1 °C.
Regarding TCTTCGAAAGAAGA (((((....))))), the folding enthalpy in series [1] is -78.8 kJ/mol. For the same sequence, in series [2], the Tm stood at 45.8 °C.
TGAAAGAAATTTCA (((((....))))): the folding enthalpy in series [1] was -24.5 kJ/mol. Further, in series [2], the Tm turned out to be 26.4 °C.
On the same counts, the results for TGATCGAAAGATCA (((((....))))) are -88 kJ/mol and 51.3 °C.
As to TGCGGGAAACCGCA (((((....))))), in series [1], the folding enthalpy was -65.8 kJ/mol. Moreover, the Tm in series [2] was found to be 66.5 °C.
Turning to TGCTCGAAAGAGCA (((((....))))), in series [1], the folding enthalpy is -74.7 kJ/mol. Further, the Tm in series [2] turned out to be 67.7 °C.
In the case of TGGCAGAAATGCCA (((((....))))), the folding enthalpy in series [1] was -97.4 kJ/mol. For the same sequence, the Tm in series [2] was found to be 54.2 °C.
On the same counts, the results for TGGGAGAAATCCCA (((((....))))) are -81.5 kJ/mol and 40.7 °C.
Regarding TGGTAGAAATACCA (((((....))))), the folding enthalpy in series [1] is -53.3 kJ/mol. In addition, the Tm in series [2] worked out at 36.8 °C.
For TGTAAGAAATTACA (((((....))))), in that order: -33.4 kJ/mol and 20.6 °C.
As for TGTAGGAAACTACA (((((....))))), the folding enthalpy in series [1] is -70.6 kJ/mol. Moreover, the Tm in series [2] came out at 36.9 °C.
For TGTTGGAAACAACA (((((....))))), in that order: -77.2 kJ/mol and 42.9 °C.
Consider TGTTTGAAAAAACA (((((....))))), for which the folding enthalpy in series [1] was -35.1 kJ/mol. Further, the Tm in series [2] is 29.3 °C.
For the sequence TTAGTGAAAACTAA (((((....))))), the folding enthalpy in series [1] is -35.9 kJ/mol. Besides, in series [2], the Tm was found to be 27.8 °C.
In the case of TTATGGAAACATAA (((((....))))), the folding enthalpy in series [1] is -35.8 kJ/mol. For the same sequence, in series [2], the Tm turned out to be 22.8 °C.
Take TTCCCGAAAGGGAA (((((....))))): in series [1], the folding enthalpy was -100 kJ/mol. In series [2], the Tm was determined as 56.1 °C.
As to TTCCTGAAAAGGAA (((((....))))), in series [1], the folding enthalpy was -62.7 kJ/mol. The Tm in series [2] came out at 39.9 °C.
As for TTGTAGAAATACAA (((((....))))), in series [1], the folding enthalpy is -26.4 kJ/mol. Moreover, the Tm in series [2] came to 24.9 °C.
For TTTCCGAAAGGAAA (((((....))))), in series [1], the folding enthalpy is -79.6 kJ/mol. The Tm in series [2] was determined as 49.3 °C.
